According to PubChem BioAssay:
The source made the active and inactive calls. Cut-off read from the data, not from the text of the source, unless noted: active = inhibition above about 30%; inactive = the rest.

How the values were obtained:
[1] = reducers of endogenous Her2 protein level, primary screen, SKBR3 breast tumor cells, AlphaScreen, ATP viability (AID 461;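 active = Her2 level under about 52% in both replicate screens, with viability over 70% of control, limit read from the data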;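 for Her2 level: lower value means less Her2 protein in the cells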;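 for viability: percent of carrier control wells set as 100% viability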); settings: 18-24 h, measured here: SKBR3 viability, ATP luminescence, at 10 µM
[2] = molecular target: Receptor tyrosine-protein kinase erbB-2 (Homo sapiens) (UniProt P04626); assay: as above; settings: 18-24 h, at 10 µM, stronger effect = lower value
[3] = SK-BR-3 cell growth inhibitors, pilot screen, 24 h, human (AID 572;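 active = viability at or below 10% of carrier control in both of two separate runs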;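 note: compound exposure lasted between 18 and 24 h rather than exactly 24 h; 100% = carrier-treated control wells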); settings: SK-BR-3 viability, CellTiter-Glo luminescence, at 10 µM, stronger effect = lower value
[4] = HUVEC growth inhibition – cell-based, human, primary screen (AID 575;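 active = viability at or below 30% in both replicate assays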;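 note: 100% = median of untreated cell wells with 0.1% DMSO on each plate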); settings: HUVEC proliferation, CellTiter-Glo luminescence, 72 h; at 10 µM; stronger effect = lower value
Method in brief: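 System: primary human umbilical vein endothelial cells; Quantity: 1250 endothelial cells in each well; Buffer or medium: supplemented EBM, 2% fetal bovine serum; Doses: one dose, 10 µM final, 0.1% DMSO; Incubation: 72 h compound incubation; Technique: ATP-based CellTiter-Glo luminescent read; Evaluation: percent of median DMSO-control luminescence; Controls: vehicle and MePR control wells.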

[5] = growth inhibitors of H69AR lung tumor, primary screen, human, duplicate replicates (AID 580;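 active = viability at or under a set limit in both replicates, limit being median viability minus 3 SD, cut at about 48% in these data, passing the limit was not always enough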;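 note: 100% = mean luminescence of untreated wells and 0% = no signal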); settings: H69AR lung tumor cells viability, ATP luminescence, 72 h; at 10 µM; stronger effect = lower value
[6] = reversal of MRP1-mediated doxorubicin resistance, pilot screen, H69AR cells, doxorubicin co-treatment (AID 601;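 active = viability loss from added drug above about 55%, and viability with drug at most 40%, in both replicates, limit read from the data, passing the limit was not always enough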); settings: CellTiter-Glo, 72 h, at 10 µM; for differential viability (reversal): stronger effect = higher value
[7] = 384-well plate pilot, post-Golgi transport modulator project, inhibition of yeast transport mutant growth (AID 636; in the data active = inhibition above about 31%); settings: absorbance 615 nm, about 18 h, stronger effect = higher value
[8] = growth suppression of yeast trafficking mutant, preliminary HTS, modulators of trafficking downstream of Golgi apparatus project, 1536-format plate, OD 615 nm (AID 637); settings: yeast transport mutant growth, absorbance 615 nm, 18 h; stronger effect = higher value
[9] = H69AR cells + 2 uM doxorubicin, measured here: viability with 2 uM doxorubicin, stronger effect = lower value
[10] = H69AR cells, compound alone cytotoxicity

Chain of Receptor tyrosine-protein kinase erbB-2 (Homo sapiens) (P04626 whole entry, looked up): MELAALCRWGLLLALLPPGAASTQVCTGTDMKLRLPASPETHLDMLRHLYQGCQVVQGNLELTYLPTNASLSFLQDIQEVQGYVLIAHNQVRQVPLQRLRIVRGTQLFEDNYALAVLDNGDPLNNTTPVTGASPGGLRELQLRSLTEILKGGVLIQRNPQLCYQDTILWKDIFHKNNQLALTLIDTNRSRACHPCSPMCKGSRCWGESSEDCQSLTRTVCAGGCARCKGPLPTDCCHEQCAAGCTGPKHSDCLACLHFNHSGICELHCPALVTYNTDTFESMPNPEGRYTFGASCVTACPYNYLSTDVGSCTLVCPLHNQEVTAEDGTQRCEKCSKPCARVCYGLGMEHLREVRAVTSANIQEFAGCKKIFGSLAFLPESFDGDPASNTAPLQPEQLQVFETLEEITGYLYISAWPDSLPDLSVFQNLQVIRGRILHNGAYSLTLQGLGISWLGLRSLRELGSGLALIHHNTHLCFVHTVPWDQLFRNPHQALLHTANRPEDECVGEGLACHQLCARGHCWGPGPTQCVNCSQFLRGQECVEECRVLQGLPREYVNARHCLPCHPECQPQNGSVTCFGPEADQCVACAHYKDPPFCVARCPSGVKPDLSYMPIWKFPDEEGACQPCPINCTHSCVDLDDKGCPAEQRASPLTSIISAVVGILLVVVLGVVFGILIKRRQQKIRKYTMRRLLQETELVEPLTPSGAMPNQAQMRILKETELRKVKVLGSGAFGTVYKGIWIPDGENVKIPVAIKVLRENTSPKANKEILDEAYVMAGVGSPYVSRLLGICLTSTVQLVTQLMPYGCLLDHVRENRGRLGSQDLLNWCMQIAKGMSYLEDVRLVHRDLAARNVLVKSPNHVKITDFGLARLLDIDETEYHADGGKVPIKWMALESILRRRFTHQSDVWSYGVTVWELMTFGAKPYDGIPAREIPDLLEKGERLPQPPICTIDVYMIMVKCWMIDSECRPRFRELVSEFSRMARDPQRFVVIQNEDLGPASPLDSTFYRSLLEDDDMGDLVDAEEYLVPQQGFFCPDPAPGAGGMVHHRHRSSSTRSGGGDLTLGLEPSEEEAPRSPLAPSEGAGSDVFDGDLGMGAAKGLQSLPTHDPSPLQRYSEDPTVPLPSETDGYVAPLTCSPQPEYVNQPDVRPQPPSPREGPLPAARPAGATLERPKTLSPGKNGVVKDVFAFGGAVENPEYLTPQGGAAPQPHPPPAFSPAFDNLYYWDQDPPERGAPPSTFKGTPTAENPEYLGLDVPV

| SMILES | viability [1] [%] | Her2 level [2] | viability [3] | viability [4] | viability [5] | differential viability (reversal) ([6]; H69AR cells + 2 uM doxorubicin) | viability [6, 9] [%] | viability [6, 10] [%] | inhibition [7] | inhibition [8] |
| --- | --- | --- | --- | --- | --- | --- | --- | --- | --- | --- |
| Cc1cc(C)c2cc3c(ccn3C3OC[C@H](O)[C@H](O)[C@H]3O)cc2n1 (stereo not given in full) | 95 | 105% (inactive) | 95% (inactive) | 90.2% (inactive) | 97.4% (inactive) | 7.18% (inactive) | 90.3 | 97.4 | -1.92% (inactive) | 1% (inactive) |
| CCCOc1nc(N)c(C#N)c(-c2ccccc2F)c1C#N | 98.5 | 114% (inactive) | 98.5% (inactive) | 82.6% (inactive) | 89.7% (inactive) | 29% (inactive) | 60.7 | 89.7 | -2.53% (inactive) | -9.52% (inactive) |
| COC(=O)[C@H](C)NC(=O)NCc1ccc(F)cc1 | 102 | 95% (inactive) | 102% (inactive) | 102% (inactive) | 95.3% (inactive) | -8.8% (inactive) | 104 | 95.3 | -2.21% (inactive) | -1.43% (inactive) |
| O=C(CSCc1cccc(F)c1)N1CCN(c2ccccc2)CC1 | 92 | 93.5% (inactive) | 92% (inactive) | 91% (inactive) | 101% (inactive) | 5.28% (inactive) | 96 | 101 | -5% (inactive) | -4.67% (inactive) |
| COc1cccc(CN2CCN(C(=O)CC(C)C)CC2)c1 | 92.5 | 76% (inactive) | 92.5% (inactive) | 87.4% (inactive) | 86.4% (inactive) | -2.34% (inactive) | 88.7 | 86.4 | 0.77% (inactive) | -0.83% (inactive) |
| CCOC(=O)C(NCc1ccccc1OC)(NC(C)=O)C(F)(F)F (stereo not given) | 116 | 91% (inactive) | 116% (inactive) | 98.8% (inactive) | 91.8% (inactive) | 1.75% (inactive) | 90.1 | 91.8 | -2.6% (inactive) | -0.63% (inactive) |
| COc1ccccc1C1/C(=C(\O)c2c(C)nc3c(C)cccn23)C(=O)C(=O)N1CCCN(C)C (stereo not given) | 102 | 79.5% (inactive) | 102% (inactive) | 85.3% (inactive) | 102% (inactive) | 12.5% (inactive) | 89.2 | 102 | -7.43% (inactive) | 5.67% (inactive) |
| C=CCn1c(Cc2cccs2)nnc1SCC(=O)Nc1ccc(OC)c(OC)c1 | 108 | 109% (inactive) | 108% (inactive) | 89.6% (inactive) | 85.3% (inactive) | -5.02% (inactive) | 90.3 | 85.3 | -5.06% (inactive) | 0% (inactive) |
| COc1cccc(CNC(=O)C2CCN(S(=O)(=O)c3ccc(F)cc3)CC2)c1 | 128 | 98.5% (inactive) | 128% (inactive) | 95.1% (inactive) | 97.5% (inactive) | -7.57% (inactive) | 105 | 97.5 | -2.37% (inactive) | 0.48% (inactive) |
| CCOC(=O)N1CCN(S(=O)(=O)c2cc(Cl)c(OC)cc2Cl)CC1 | 85 | 102% (inactive) | 85% (inactive) | 108% (inactive) | 91.1% (inactive) | -0.21% (inactive) | 91.3 | 91.1 | -2.24% (inactive) | -4.92% (inactive) |
| COC(=O)CCSCc1cn2cc(Cl)ccc2n1 | 120 | 106% (inactive) | 120% (inactive) | 87.3% (inactive) | 99.5% (inactive) | 1.26% (inactive) | 98.2 | 99.5 | -8% (inactive) | -9.84% (inactive) |
| CC1CCN(S(=O)(=O)c2ccc(NC(=O)CSc3nnnn3C)cc2)CC1 | 94.5 | 103% (inactive) | 94.5% (inactive) | 76.3% (inactive) | 101% (inactive) | 22% (inactive) | 78.7 | 101 | -5.92% (inactive) | -3.49% (inactive) |
| Nc1nnnn1/N=C/c1ccccc1OCc1ccccc1 | 118 | 96.5% (inactive) | 118% (inactive) | 78.9% (inactive) | 95.3% (inactive) | 8.29% (inactive) | 87 | 95.3 | -4.13% (inactive) | 2.42% (inactive) |
| Cc1cccc(-c2cc3nc(C)cc(NCCCN(C)C)n3n2)c1 | 91.5 | 87.5% (inactive) | 91.5% (inactive) | 57.5% (inactive) | 82.8% (inactive) | 6.94% (inactive) | 75.8 | 82.8 | -6.93% (inactive) | 1.97% (inactive) |
| COCC(C)NC(=O)NC(=O)c1ccc(Cl)cc1 (stereo not given) | 99.5 | 93% (inactive) | 99.5% (inactive) | 94.6% (inactive) | 98.7% (inactive) | 10.4% (inactive) | 88.3 | 98.7 | -6.13% (inactive) | 4.76% (inactive) |
| CCOC(=O)c1nnn(CC(=O)Nc2cccc(OC)c2)c1C(=O)OCC | 92.5 | 86.5% (inactive) | 92.5% (inactive) | 100% (inactive) | 83.7% (inactive) | -2.59% (inactive) | 86.3 | 83.7 | -4.53% (inactive) | 0.98% (inactive) |
| Cc1ccc(CNC(=O)COC(=O)c2c(C)noc2C)cc1 | 99 | 121% (inactive) | 99% (inactive) | 97.4% (inactive) | 92.8% (inactive) | 7.25% (inactive) | 85.6 | 92.8 | -4.03% (inactive) | -14.2% (inactive) |
| COCn1c(COc2ccccc2)nc2ccccc21 | 86.5 | 94% (inactive) | 86.5% (inactive) | 107% (inactive) | 82.6% (inactive) | -2.19% (inactive) | 84.8 | 82.6 | -9.32% (inactive) | -2.67% (inactive) |
| O=c1[nH]c(SCc2cc(=O)n3ccccc3n2)nc2c1CCC2 | 101 | 83.5% (inactive) | 101% (inactive) | 74.7% (inactive) | 85.2% (inactive) | 1.62% (inactive) | 83.6 | 85.2 | -2.76% (inactive) | -2.22% (inactive) |
| Cc1ccc(N2CC(C)Cn3c2nc2c3c(=O)n(CC(=O)OCc3ccccc3)c(=O)n2C)cc1C (stereo not given) | 86.5 | 99.5% (inactive) | 86.5% (inactive) | 74.8% (inactive) | 93.8% (inactive) | 26.6% (inactive) | 67.2 | 93.8 | -4.32% (inactive) | 1.97% (inactive) |
| Cc1cc(NC(=O)CSc2nc3ccsc3c(=O)n2NC(=O)c2ccccc2)no1 | 94.5 | 100% (inactive) | 94.5% (inactive) | 93.9% (inactive) | 97.1% (inactive) | 12% (inactive) | 85.1 | 97.1 | -0.93% (inactive) | 13.8% (inactive) |
| CCOC(=O)CSc1nc(C)c(C(=O)OCC)s1 | 89 | 93.5% (inactive) | 89% (inactive) | 105% (inactive) | 101% (inactive) | 3.4% (inactive) | 97.8 | 101 | 0.92% (inactive) | -4.68% (inactive) |
| CC1CN(S(=O)(=O)c2cccc(C(=O)OCc3cc(=O)oc4cc(O)ccc34)c2)CC(C)O1 (stereo not given) | 80.5 | 87% (inactive) | 80.5% (inactive) | 61.1% (inactive) | 78.2% (inactive) | 16.1% (inactive) | 62.1 | 78.2 | -6% (inactive) | -4.43% (inactive) |
| O=C(NCCc1ccccc1)C1CCN(S(=O)(=O)N2CCC3(CC2)OCCO3)CC1 | 102 | 88.5% (inactive) | 102% (inactive) | 88.5% (inactive) | 99.3% (inactive) | 10.9% (inactive) | 88.4 | 99.3 | -2.37% (inactive) | 0.16% (inactive) |
| COc1ccc(CN(Cc2nc3ccccc3c(=O)[nH]2)C(=O)NC2CCCCC2)cc1 | 95.5 | 71% (inactive) | 95.5% (inactive) | 91.4% (inactive) | 90.2% (inactive) | 0.78% (inactive) | 89.4 | 90.2 | -4.61% (inactive) | -0.5% (inactive) |
| Cc1cc(C)n(CC(=O)n2c3c(c4ccccc42)CCCC3)n1 | 116 | 117% (inactive) | 116% (inactive) | 75.3% (inactive) | 74.4% (inactive) | -6.97% (inactive) | 81.4 | 74.4 | -5.53% (inactive) | 3.77% (inactive) |
| CCn1nc(C)c(NC(=O)c2cc(Br)ccc2Cl)c1C | 84.5 | 78% (inactive) | 84.5% (inactive) | 88.5% (inactive) | 94% (inactive) | 14.3% (inactive) | 79.7 | 94 | -4.42% (inactive) | 3.44% (inactive) |
| CCOC(=O)c1cc2sc(C)cc2n1C(C)C(=O)OCC (stereo not given) | 97.5 | 79% (inactive) | 97.5% (inactive) | 95.8% (inactive) | 86.3% (inactive) | -6.21% (inactive) | 92.5 | 86.3 | -3.6% (inactive) | 1.8% (inactive) |
